Source: ChEMBL document CHEMBL2439964, “Identification of a series of 1,3,4-trisubstituted pyrazoles as novel hepatitis C virus entry inhibitors” (Bioorg Med Chem Lett, 2013)

Experiments:
[1] = Selectivity index, ratio of CC50 for human HuH7 cells to EC50 for cell culture derived HCV; design: species or system Huh-7
Method in brief: (§1)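 Naïve Huh-7 cells in 384-well plates were given serially diluted compound, then infected with cell culture-derived HCV (HCVcc) at MOI 1. Live cells were analysed 72 h post-infection. EC50 came from 10-point dose-response in duplicate with quadruplicate measurements, or 5-point in duplicate for one series. CC50 came from automated per-well cell counts. SI = CC50/EC50.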

[2] = Cytotoxicity against human HuH7 cells; format: cell-based, Huh-7; method in brief: as §1
[3] = system: Hepatitis C virus; experiment: Antiviral activity against cell culture derived HCV infected in human HuH7 cells assessed as inhibition of viral replication after 72 hrs; format: functional, organism-based, Hepacivirus hominis; details: Huh-7, 72 h; method in brief: as §1

## CN1CCN(CCNCc2cn(-c3ccc(F)cc3F)nc2-c2ccc(OC(F)(F)F)cc2)CC1
[1]
  Ratio CC50/EC50: 50
[2]
  CC50: 18 µM
[3]
  EC50: 0.36 µM

## Cc1ccccc1-c1nn(-c2ccc(F)c(F)c2)cc1CNCCN1CCN(C)CC1
[1]
  Ratio CC50/EC50: >7.7
[2]
  CC50: > 20 µM
[3]
  EC50: 2.6 µM

## CN1CCN(CCNCc2cn(-c3ccc(F)cc3F)nc2-c2ccccc2)CC1
[1]
  Ratio CC50/EC50: >13
[2]
  CC50: > 20 µM
[3]
  EC50: 1.6 µM

## CN1CCN(CCNCc2cc(-c3ccccc3)nn2-c2ccc(F)cc2)CC1
[2]
  CC50: > 20 µM
[3]
  EC50: 13 µM

## Cc1ccccc1-c1nn(-c2ccc(Cl)cc2)cc1CNCCN1CCN(C)CC1
[1]
  Ratio CC50/EC50: 26
[2]
  CC50: 17 µM
[3]
  EC50: 0.65 µM

## CN1CCN(CCCNCc2cn(-c3ccc([N+](=O)[O-])cc3)nc2-c2ccc(C(F)(F)F)cc2)CC1
[1]
  Ratio CC50/EC50: 41
[2]
  CC50: 4.9 µM
[3]
  EC50: 0.12 µM

## Cc1ccccc1-c1nn(Cc2ccc(F)cc2)cc1CNCCN1CCN(C)CC1
[1]
  Ratio CC50/EC50: >2
[2]
  CC50: > 20 µM
[3]
  EC50: 10 µM

## CN1CCN(CCNCc2cn(-c3ccc(C(F)(F)F)cc3)nc2-c2ccc(C(F)(F)F)cc2)CC1
[1]
  Ratio CC50/EC50: 3.1
[2]
  CC50: 1.5 µM
[3]
  EC50: 0.49 µM

## CCCN1CCC(CNCc2cn(-c3ccc([N+](=O)[O-])cc3)nc2-c2ccc(C(F)(F)F)cc2)CC1
[1]
  Ratio CC50/EC50: 15
[2]
  CC50: 2.3 µM
[3]
  EC50: 0.15 µM

## CCCCCNCc1cn(-c2ccc(F)cc2F)nc1-c1ccccc1C
[1]
  Ratio CC50/EC50: 1
[2]
  CC50: 17 µM
[3]
  EC50: 18 µM

## Cc1ccccc1-c1nn(-c2ccc(F)cc2F)cc1CNC1CCN(S(C)(=O)=O)CC1
[2]
  CC50: > 20 µM
[3]
  EC50: > 20 µM

## CCCN1CCC(CNCc2cn(-c3ccc([N+](=O)[O-])cc3)nc2-c2ccc(Cl)cc2)CC1
[1]
  Ratio CC50/EC50: 37
[2]
  CC50: 11 µM
[3]
  EC50: 0.3 µM

## Cc1ccccc1-c1nn(-c2cccc(Cl)c2)cc1CNCCN1CCN(C)CC1
[1]
  Ratio CC50/EC50: 16
[2]
  CC50: 16 µM
[3]
  EC50: 1 µM

## Cc1ccccc1-c1nn(Cc2ccccc2)cc1CNCCN1CCN(C)CC1
[1]
  Ratio CC50/EC50: >2.3
[2]
  CC50: > 20 µM
[3]
  EC50: 7.5 µM

## CN1CCN(CCNCc2cn(-c3ccc(F)cc3F)nc2-c2ccc(C(F)(F)F)cc2)CC1
[1]
  Ratio CC50/EC50: 37
[2]
  CC50: 20 µM
[3]
  EC50: 0.54 µM

## Cc1ccccc1-c1nn(-c2ccc(F)cc2F)cc1CN1CCN(C(C)C)CC1
[2]
  CC50: > 20 µM
[3]
  EC50: > 20 µM

## Cc1ccc(-n2cc(CNCCN3CCN(C)CC3)c(-c3ccccc3C)n2)c(C)c1
[1]
  Ratio CC50/EC50: >8.3
[2]
  CC50: > 20 µM
[3]
  EC50: 2.4 µM

## COC(=O)c1ccc(-c2nn(-c3ccc(F)cc3F)cc2CNCCN2CCN(C)CC2)cc1
[1]
  Ratio CC50/EC50: >5.3
[2]
  CC50: > 20 µM
[3]
  EC50: 3.8 µM

## Cc1ccccc1-c1nn(-c2ccc(F)cc2F)cc1CNCCN(C)C
[2]
  CC50: > 20 µM
[3]
  EC50: > 20 µM

## Cc1ccc(-c2nn(-c3ccc(F)cc3F)cc2CNCCN2CCN(C)CC2)cc1
[1]
  Ratio CC50/EC50: >25
[2]
  CC50: > 20 µM
[3]
  EC50: 0.81 µM

## CN1CCN(CCNCc2cn(-c3ccc(F)cc3F)nc2Cc2ccccc2)CC1
[1]
  Ratio CC50/EC50: >1.3
[2]
  CC50: > 20 µM
[3]
  EC50: 16 µM

## COc1ccc(-n2cc(CNCCN3CCN(C)CC3)c(-c3ccccc3C)n2)cc1
[1]
  Ratio CC50/EC50: >7.1
[2]
  CC50: > 20 µM
[3]
  EC50: 2.8 µM

## Cc1ccccc1-c1nn(-c2ccc(F)cc2F)cc1CNCCCN1CCN(C)CC1
[1]
  Ratio CC50/EC50: >9
[2]
  CC50: > 20 µM
[3]
  EC50: 2.2 µM

## Cc1c(CNCCN2CCN(C)CC2)c(-c2ccccc2)nn1-c1ccc(F)cc1
[2]
  CC50: > 20 µM
[3]
  EC50: 8.5 µM

## CCCN1CCC(CNCc2cn(-c3ccc(C(F)(F)F)cc3)nc2-c2ccc(OC(F)(F)F)cc2)CC1
[1]
  Ratio CC50/EC50: 5.3
[2]
  CC50: 2.2 µM
[3]
  EC50: 0.41 µM

## COCCN1CCC(CNCc2cn(-c3ccc(F)cc3F)nc2-c2ccccc2C)CC1
[1]
  Ratio CC50/EC50: >6.7
[2]
  CC50: > 20 µM
[3]
  EC50: 3 µM

## Cc1ccccc1-c1nn(-c2ccc(F)cc2F)cc1CNCc1ccncc1
[2]
  CC50: > 20 µM
[3]
  EC50: > 20 µM

## CN1CCN(CCCNCc2cn(-c3ccc(C(F)(F)F)cc3)nc2-c2ccc(Cl)cc2)CC1
[1]
  Ratio CC50/EC50: 6.9
[2]
  CC50: 2.5 µM
[3]
  EC50: 0.36 µM

## CN1CCN(CCCNCc2cn(-c3ccc(C(F)(F)F)cc3)nc2-c2ccc(C(F)(F)F)cc2)CC1
[1]
  Ratio CC50/EC50: 5.3
[2]
  CC50: 2 µM
[3]
  EC50: 0.38 µM

## CN1CCN(CCNCc2cn(-c3ccc([N+](=O)[O-])cc3)nc2-c2ccc(C(F)(F)F)cc2)CC1
[1]
  Ratio CC50/EC50: 29
[2]
  CC50: 3.2 µM
[3]
  EC50: 0.11 µM

## CCCN1CCC(CNCc2cn(-c3ccc(C(F)(F)F)cc3)nc2-c2ccc(Cl)cc2)CC1
[1]
  Ratio CC50/EC50: 6.7
[2]
  CC50: 1.9 µM
[3]
  EC50: 0.29 µM

## Cc1ccccc1-c1nn(-c2cccc(C(F)(F)F)c2)cc1CNCCN1CCN(C)CC1
[1]
  Ratio CC50/EC50: 20
[2]
  CC50: 18 µM
[3]
  EC50: 0.91 µM

## CCN(CC)CCCNCc1cn(-c2ccc(F)cc2F)nc1-c1ccccc1C
[1]
  Ratio CC50/EC50: >4.6
[2]
  CC50: > 20 µM
[3]
  EC50: 4.3 µM

## CN1CCN(CCNCc2cn(-c3ccc(F)cc3F)nc2-c2cccc(N(C)C)c2)CC1
[1]
  Ratio CC50/EC50: >6.3
[2]
  CC50: > 20 µM
[3]
  EC50: 3.2 µM

## CSc1ccc(-n2cc(CNCCN3CCN(C)CC3)c(-c3ccccc3C)n2)cc1
[1]
  Ratio CC50/EC50: 25
[2]
  CC50: 17 µM
[3]
  EC50: 0.67 µM

## CN1CCN(CCNCc2cn(-c3ccc(F)cc3F)nc2-c2ccc(S(=O)(=O)N(C)C)cc2)CC1
[1]
  Ratio CC50/EC50: >11
[2]
  CC50: > 20 µM
[3]
  EC50: 1.8 µM

## CCCN1CCC(CNCc2cn(-c3ccc([N+](=O)[O-])cc3)nc2-c2ccc(OC(F)(F)F)cc2)CC1
[1]
  Ratio CC50/EC50: 30
[2]
  CC50: 18 µM
[3]
  EC50: 0.6 µM

## Cc1ccccc1-c1nn(-c2ccc(F)cc2F)cc1CNCCN1CCCCC1
[1]
  Ratio CC50/EC50: >1
[2]
  CC50: > 20 µM
[3]
  EC50: 20 µM

## Cc1ccccc1CNc1nn(-c2ccc(F)cc2F)cc1CNCCN1CCN(C)CC1
[1]
  Ratio CC50/EC50: >4.7
[2]
  CC50: > 20 µM
[3]
  EC50: 4.3 µM

## Cc1ccccc1-c1nn(-c2cc(F)ccc2F)cc1CNCCN1CCN(C)CC1
[1]
  Ratio CC50/EC50: >8
[2]
  CC50: > 20 µM
[3]
  EC50: 2.5 µM

## CN1CCN(CCNCc2cn(-c3ccc(F)cc3F)nc2-c2cccc(Cl)c2)CC1
[1]
  Ratio CC50/EC50: 26
[2]
  CC50: 15 µM
[3]
  EC50: 0.58 µM

## Cc1ccccc1-c1nn(-c2ccc(F)cc2)cc1CNCCN1CCN(C)CC1
[1]
  Ratio CC50/EC50: >5.4
[2]
  CC50: > 20 µM
[3]
  EC50: 3.7 µM

## CN1CCN(CCNCc2cn(-c3ccc(C(F)(F)F)cc3)nc2-c2ccc(OC(F)(F)F)cc2)CC1
[1]
  Ratio CC50/EC50: 6.9
[2]
  CC50: 3 µM
[3]
  EC50: 0.44 µM

## Cc1ccccc1-c1nn(-c2ccccc2Cl)cc1CNCCN1CCN(C)CC1
[1]
  Ratio CC50/EC50: >5.3
[2]
  CC50: > 20 µM
[3]
  EC50: 3.8 µM

## Cc1ccccc1-c1nn(-c2ccc(N)cc2)cc1CNCCN1CCN(C)CC1
[1]
  Ratio CC50/EC50: >2
[2]
  CC50: > 20 µM
[3]
  EC50: 10 µM

## Cc1ccccc1-c1nn(-c2ccc(F)cc2F)cc1CNCCCCO
[2]
  CC50: > 20 µM
[3]
  EC50: > 20 µM

## Cc1ccccc1-c1nn(-c2ccc(F)cc2F)cc1CN1CCN(c2ccccc2)CC1
[2]
  CC50: > 20 µM
[3]
  EC50: > 20 µM

## CN1CCN(CCNCc2cn(-c3ccc(F)cc3F)nc2C(C)(C)C)CC1
[1]
  Ratio CC50/EC50: >1.8
[2]
  CC50: > 20 µM
[3]
  EC50: 11 µM

## COc1ccc(-c2nn(-c3ccc(F)cc3F)cc2CNCCN2CCN(C)CC2)cc1
[1]
  Ratio CC50/EC50: >9.5
[2]
  CC50: > 20 µM
[3]
  EC50: 2.1 µM

## Cc1ccccc1-c1nn(-c2ccc(F)cc2F)cc1CNCCN1CCOCC1
[2]
  CC50: > 20 µM
[3]
  EC50: > 20 µM

## Cc1ccccc1-c1nn(C(C)C)cc1CNCCN1CCN(C)CC1
[2]
  CC50: > 20 µM
[3]
  EC50: > 20 µM

## CCOC(=O)Cn1cc(CNCCN2CCN(C)CC2)c(-c2ccccc2C)n1
[2]
  CC50: > 20 µM
[3]
  EC50: > 20 µM

## CN1CCN(CCNC(=O)c2cn(-c3ccc(F)cc3F)nc2-c2ccccc2Cl)CC1
[2]
  CC50: > 20 µM
[3]
  EC50: > 20 µM
